Measured values published in ChEMBL document CHEMBL4325889, “Natural products hybrids: 3,5,4'-Trimethoxystilbene-5,6,7-trimethoxyflavone chimeric analogs as potential cytotoxic agents against diverse human cancer cells” (Eur J Med Chem, 2019).
Activity calls are given as the source filed them. The rule behind the calls is not given here.

Key:
[1] = test system: HeLa; experiment: Induction of apoptosis in human HeLa cells assessed as necrotic cells after 12 hrs by Annexin V-FITC/propidium iodide staining based flow cytometry (reference value: 0.9%); assay type: functional
Outline: (§1)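 HeLa human cervical cancer cells treated with increasing concentrations or for increasing incubation times. Cells stained with annexin V-FITC and propidium iodide and analysed by FACS. Gating: early apoptotic = annexin+/PI−, late apoptotic = annexin+/PI+.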

[2] = test system: HeLa; experiment: Induction of apoptosis in human HeLa cells assessed as early apoptotic cells at 10 uM by Annexin V-FITC/propidium iodide staining based flow cytometry (reference value: 5.7%); assay type: functional; outline: as §1
[3] = test system: HeLa; experiment: Induction of morphological changes in human HeLa cells assessed as nuclear fragmentation at 10 uM after 48 hrs by DAPI staining based fluorescence microscopic method; assay type: functional, cell-based
Outline: (§2)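 HeLa cells exposed to 10 µM for 48 h, then stained with DAPI. Nuclear shape, size and density (bright condensed, fragmented chromatin, apoptotic bodies) examined by fluorescence microscopy under 358 nm excitation, against untreated control cells.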

[4] = test system: HeLa; experiment: Cell cycle arrest in human HeLa cells assessed as accumulation at sub-G1 phase after 48 hrs by propidium iodide staining based flow cytometry (reference value: 4.43%); assay type: functional
[5] = test system: HeLa; experiment: Induction of apoptosis in human HeLa cells assessed as live cells at 5 uM by Annexin V-FITC/propidium iodide staining based flow cytometry (reference value: 85.2%); assay type: functional; outline: as §1
[6] = test system: HeLa; experiment: Induction of apoptosis in human HeLa cells assessed as late apoptotic cells after 24 hrs by Annexin V-FITC/propidium iodide staining based flow cytometry (reference value: 3.6%); assay type: functional; outline: as §1
[7] = test system: HeLa; experiment: Induction of apoptosis in human HeLa cells assessed as late apoptotic cells after 12 hrs by Annexin V-FITC/propidium iodide staining based flow cytometry (reference value: 3.6%); assay type: functional; outline: as §1
[8] = test system: HeLa; experiment: Induction of apoptosis in human HeLa cells assessed as necrotic cells at 2.5 uM by Annexin V-FITC/propidium iodide staining based flow cytometry (reference value: 2.2%); assay type: functional; outline: as §1
[9] = test system: HeLa; experiment: Induction of apoptosis in human HeLa cells assessed as necrotic cells after 24 hrs by Annexin V-FITC/propidium iodide staining based flow cytometry (reference value: 0.9%); assay type: functional; outline: as §1
[10] = test system: HeLa; experiment: Induction of apoptosis in human HeLa cells assessed as early apoptotic cells after 48 hrs by Annexin V-FITC/propidium iodide staining based flow cytometry (reference value: 2.6%); assay type: functional; outline: as §1
[11] = test system: HeLa; experiment: Induction of apoptosis in human HeLa cells assessed as live cells at 10 uM by Annexin V-FITC/propidium iodide staining based flow cytometry (reference value: 85.2%); assay type: functional; outline: as §1
[12] = test system: HeLa; experiment: Induction of apoptosis in human HeLa cells assessed as necrotic cells at 5 uM by Annexin V-FITC/propidium iodide staining based flow cytometry (reference value: 2.2%); assay type: functional; outline: as §1
[13] = test system: HeLa; experiment: Induction of apoptosis in human HeLa cells assessed as live cells after 24 hrs by Annexin V-FITC/propidium iodide staining based flow cytometry (reference value: 92.9%); assay type: functional; outline: as §1
[14] = test system: HeLa; experiment: Cell cycle arrest in human HeLa cells assessed as accumulation at sub-G1 phase up to 10 uM by propidium iodide staining based flow cytometry (reference value: 6.24%); assay type: functional
[15] = test system: HeLa; experiment: Induction of apoptosis in human HeLa cells assessed as necrotic cells after 48 hrs by Annexin V-FITC/propidium iodide staining based flow cytometry (reference value: 0.9%); assay type: functional; outline: as §1
[16] = test system: HeLa; experiment: Induction of apoptosis in human HeLa cells assessed as early apoptotic cells at 5 uM by Annexin V-FITC/propidium iodide staining based flow cytometry (reference value: 5.7%); assay type: functional; outline: as §1
[17] = test system: HeLa; experiment: Induction of apoptosis in human HeLa cells assessed as live cells after 12 hrs by Annexin V-FITC/propidium iodide staining based flow cytometry (reference value: 92.9%); assay type: functional; outline: as §1
[18] = test system: HeLa; experiment: Induction of apoptosis in human HeLa cells assessed as early apoptotic cells after 12 hrs by Annexin V-FITC/propidium iodide staining based flow cytometry (reference value: 2.6%); assay type: functional; outline: as §1
[19] = test system: HeLa; experiment: Induction of morphological changes in human HeLa cells assessed as chromatin condensation at 10 uM after 48 hrs by DAPI staining based fluorescence microscopic method; assay type: functional, cell-based; outline: as §2

`COc1cc(NC(=O)c2cccc(-c3cc(=O)c4c(OC)c(OC)c(OC)cc4o3)c2)cc(OC)c1OC` was tested, and the Activity [1] was 1%, the Activity [2] was 22.6% and the Activity [3] was “Active”. For the same compound, the Activity [4] was 26.61%, the Activity [5] was 59.4% and the Activity [6] was 4.4%. For the same compound, the Activity [7] was 5.5%, the Activity [8] was 2.4% and the Activity [9] was 1.8%. The Activity [10] was 24%, the Activity [11] was 43.7% and the Activity [12] was 5.7%. It also gave an Activity [13] of 80.3%, an Activity [14] of 19.14% and an Activity [15] of 3.7%. The Activity [16] was 21.1%, the Activity [17] was 89.3% and the Activity [18] was 4.2%. The Activity [19] was “Active”.
